Paper PMC3662250 (Synlett : accounts and rapid communications in synthetic …, 2010)

Biological target: human ΔF508-CFTR (Homo sapiens, UniProt P13569, DEL508-508)
Test: ΔF508-CFTR corrector activity assay
Assay type: cell-based
Conditions: comparison with bithiazole 27 of earlier studies
Method in brief: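 FRT cells expressing ΔF508-CFTR, with FRT-null cells as counter-screen. Cells were PBS-washed, then incubated 20 min with forskolin (20 µM) plus genistein (50 µM). Fluorescence (ex 500, em 535 nm) was read 2 s baseline, then 12 s after adding PBS with 137 mM Cl− replaced by I−. Initial slope was extrapolated from an exponential fit of the final 11.5 s. Controls were DMSO vehicle, a bithiazole corrector and CFTRinh-172 inhibition.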

Vmax compared with s-cis locked bithiazole 27: greater Vmax value
SMILES: Cc1cccc(Nc2ncnc3onc(-c4ccc(F)cc4)c23)c1C [Compound 7]
